# Mdm2 MdmX PPI: inhibitors of human Mdm2-MdmX association, primary screen, cell-based, luminescence, split luciferase, SaOS-2, uHTS; Protein Mdm4 (Homo sapiens) + E3 ubiquitin-protein ligase Mdm2 (Homo sapiens), …; SaOS-2 split-luciferase Mdm2/MdmX complementation; inhibition, % at 8 µM; actives 3% (n = 330,000); AID 485346, 2010;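 active = inhibition of at least 50% at 8 µM in the primary screen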
# Target sequence (O15151 whole entry, looked up): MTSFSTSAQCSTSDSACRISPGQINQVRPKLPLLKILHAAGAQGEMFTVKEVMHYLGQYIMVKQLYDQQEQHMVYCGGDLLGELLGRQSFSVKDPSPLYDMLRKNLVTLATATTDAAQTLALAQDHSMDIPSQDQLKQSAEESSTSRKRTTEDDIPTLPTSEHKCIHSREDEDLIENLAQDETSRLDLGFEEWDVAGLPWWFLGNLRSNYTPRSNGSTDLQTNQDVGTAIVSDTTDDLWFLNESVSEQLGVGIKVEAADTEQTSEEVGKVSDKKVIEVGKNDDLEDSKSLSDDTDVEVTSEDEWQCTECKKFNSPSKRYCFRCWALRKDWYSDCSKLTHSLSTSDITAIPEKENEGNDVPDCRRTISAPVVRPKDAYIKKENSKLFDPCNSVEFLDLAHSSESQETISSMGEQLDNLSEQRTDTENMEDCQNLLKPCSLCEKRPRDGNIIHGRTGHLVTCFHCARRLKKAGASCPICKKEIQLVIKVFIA
# Target sequence (Q00987 whole entry, looked up): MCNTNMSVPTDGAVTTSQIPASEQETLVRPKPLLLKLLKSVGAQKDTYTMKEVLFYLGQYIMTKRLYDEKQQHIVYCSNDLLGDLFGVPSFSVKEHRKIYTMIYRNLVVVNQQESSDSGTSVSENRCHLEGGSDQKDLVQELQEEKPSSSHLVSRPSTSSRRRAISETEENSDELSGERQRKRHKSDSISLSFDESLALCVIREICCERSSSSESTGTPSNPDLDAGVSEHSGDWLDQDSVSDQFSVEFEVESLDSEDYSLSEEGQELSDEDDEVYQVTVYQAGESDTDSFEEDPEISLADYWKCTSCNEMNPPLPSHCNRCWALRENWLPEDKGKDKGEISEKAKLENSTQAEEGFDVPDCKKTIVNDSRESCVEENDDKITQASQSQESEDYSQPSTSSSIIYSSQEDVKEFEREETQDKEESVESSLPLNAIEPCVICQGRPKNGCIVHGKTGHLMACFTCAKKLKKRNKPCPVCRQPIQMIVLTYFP
# T cruzi inh: inhibitors of intracellular T. cruzi growth, primary screen, luminescence, NIH3T3 host cells | T. cruzi beta-gal in NIH3T3, 90 h | actives 1.4% (n = 300,000) | AID 1885, 2009 | inhibition, % (no concentration beside the values);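 active = mean inhibition across valid replicates above about 55%, limit read from the data; inconclusive = mean below that limit but half or more replicates reach it; inactive = mean below it, under half of replicates reach it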;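 also: signal also drops with host cell toxicity which is not excluded here; 0% = plate median of DMSO wells and 100% = zero luminescence signal; higher percent means less beta-gal luminescence so fewer parasites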
#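 assay system = mouse NIH/3T3 fibroblasts infected with β-gal-expressing T. cruzi Tulahuen C4 | input = 5,000 NIH/3T3 host cells per well | buffer or medium = DMEM plus 2% FBS | timing = 3 h host attachment, then at least 90 h co-culture | measured by = GalScreen luminescence, 60 min | evaluation = luminescence reflecting intracellular parasite burden, expressed as percent inhibition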
# Beta apoptosis: inhibitors of cytokine-induced beta cell apoptosis, primary screen, luminescence; actives 0.8% (n = 300,000); protection from apoptosis, % (test concentration not listed); INS-1E cytokine-induced death, ATP luminescence, 48 h; percent of positive-control rescue, neutral wells zero; AID 435005, 2010;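 active = Every replicate reaches about 75%, or at least half do and their mean reaches it too, limit read from the data; inconclusive = At least half of replicates reach the limit but their mean does not; inactive = Under half of replicates reach the limit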;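 also: 0% = cytokine-treated negative control wells and 100% = positive control rescue; higher means more ATP so stronger rescue from cytokine killing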
# Calb FLC: C. albicans growth inhibition with fluconazole, primary screen, CaCi-2 strain, Alamar Blue fluorescence; C. albicans CaCi-2 (fluconazole-resistant clinical isolate) + fluconazole, 48 h; growth inhibition, % (test concentration not listed); actives 0.57% (n = 300,000); AID 1979, 2009;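 active = growth inhibition above about 58% in most replicates, limit read from the data, passing the limit was not always enough; inconclusive = exactly half the replicates above a set limit; inactive = most replicates below a set limit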;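 also: all wells also contain fluconazole at 8 µg/ml as a sub-toxic cotreatment; 0% = median of DMSO wells and 100% = median of geldanamycin control wells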
# CSC inhib: cancer stem cell viability inhibitors, primary screen, luminescence | actives 1.1% (n = 300,000) | inhibition, % at 7.5 µM | cancer stem cell-like cells viability; in the data active = inhibition above about 75%; inconclusive = no clear call, values can overlap the other calls; tested in HMLE shEcad cells
# SKKanGAS inh: S. pyogenes SKKanGAS growth inhibitors in kanamycin, primary screen, streptokinase expression inhibitor project, SKKanGAS strain, BacTiter-Glo luminescence; AID 1662, 2009; inhibition, % at 7.5 µM; actives 1.3% (n = 300,000); 6 h;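 active = mean replicate score, as percent of positive control median, at least 50; inconclusive = mean below 50 but one replicate at or above 50; inactive = mean and every replicate below 50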;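 also: strain carries kanamycin resistance gene driven by streptokinase promoter and grows in 40 µg/ml kanamycin; loss of luminescence reflects streptokinase promoter inhibition or plain growth inhibition; 0% = median of DMSO wells and 100% = positive control at its reference dose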
# Mdm2-MdmX conf: Mdm2-MdmX complex disruptors, retested hits, confirmation, luminescence, single concentration; shares compounds with Mdm2 MdmX PPI; Mdm2-MdmX binding, luminescent assay; inhibition, % at 8 µM; actives 55% (n = 10,000); in the data active = inhibition above about 40%
# FLuc counter: full-length luciferase signal inhibition, confirmation, counter-screen for Mdm2/MdmX interaction inhibitor project, cell-based, single concentration, SaOS-2; shares compounds with Mdm2 MdmX PPI; actives 77% (n = 6,200); AID 504607, 2011; SaOS-2 full-length luciferase counterscreen, luminescence; inhibition, % at 8 µM;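 active = mean inhibition at 8 µM reaching about 37%, which flags the compound as non-specific, limit read from the data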;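 also: p53-null SaOS-2 cells with luciferase driven by a doxycycline-inducible promoter; compound on cells about two nights before reading with doxycycline added after day one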
# Numbers without * were called inactive; ? = inconclusive; nt = no result shown. Hits are enriched below; roughly 5.7% of the tested compounds scored in any of these assays.
SMILES,Mdm2 MdmX PPI,T cruzi inh,Beta apoptosis,Calb FLC,CSC inhib,SKKanGAS inh,Mdm2-MdmX conf,others
Cc1ccnc(NC(=O)c2ccc(S(=O)(=O)N3CCCCCC3)cc2)c1,-28,-1,-5,0,3,-9,nt,
N/C(=N\OC(=O)c1ccc2c(c1)OCO2)c1ccc(Cl)cc1,82*,24,3,70,-4,2,17,
COc1cccc(-c2nn3c(-c4cccc(C)c4)nnc3s2)c1,-31,34,0,16,nt,0,nt,
COc1cc([N+](=O)[O-])cc(/C=N/NC(=O)Cn2nc(C)cc2C)c1O,57*,-6,-4,9,11,2,65*,FLuc counter=50*
CC(=O)/C(C#N)=C1\NC(=O)C(Cc2cc(Cl)ccc2Cl)S1 (configuration not stated),96*,6,14,-5,72,15,83*,FLuc counter=31
COCCCNC(=O)c1c[nH]c2ccc(S(=O)(=O)N3CCc4ccccc43)cc2c1=O,26,-1,-3,30,14,9,nt,
Oc1ccccc1N=Cc1c(O)ccc2oc3c(c12)CCCC3,52*,-1,-2,-12,17,85*,44*,FLuc counter=72*
Cn1cc(C(=O)c2ccc(Cl)cc2Cl)cc1C(=O)N/N=C(\N)COc1ccc(Cl)cc1,64*,43,21,?,32,25,40*,FLuc counter=43*
COc1cc(C(=O)NCC(=O)N/N=C/c2ccccn2)cc(OC)c1OC,-20,7,0,-1,6,0,nt,
COc1ccc(S(=O)(=O)N2CCOCC2)cc1NC(=O)C1COc2ccccc2O1 (configuration not stated),-28,-2,nt,-2,-13,-2,nt,
N#C/C(=N/Nc1ccc(OC(F)(F)F)cc1)C(N)=S,78*,-16,88*,81*,62,115*,88*,FLuc counter=35
O=C(NCc1ccc(Cl)s1)C1CCC(=O)N(CCc2cccc(F)c2)C1 (configuration not stated),-4,9,0,12,-7,-1,nt,
CCN(CC)CCNC(=O)CCc1c(C)nc2c(c(C)nn2-c2ccc(C)cc2)c1C,61*,4,-3,2,24,1,32,
CNC(=O)/C(C#N)=C/c1cn(CC(=O)NCc2ccco2)c2ccccc12,15,10,0,3,6,-1,nt,
CC(=O)Nc1ccc(NC(=O)CSCc2ccccc2Cl)cc1,-5,-24,2,-9,4,1,nt,
Cc1cccc(C)c1NC(=S)N=Nc1c(O)n(C)c2ccc(S(=O)(=O)N3CCOCC3)cc12,64*,18,9,-7,29,44,30,
COc1ccc(-c2[nH]ncc2N=Nc2cc(C)cc(C)c2)cc1,49,40,18,15,7,?,nt,
COCc1nnc(NC(=O)CCS(=O)(=O)c2ccccc2)s1,4,-8,-24,32,-4,2,nt,
O=c1c2ccccc2nc(-c2ccc(Cl)c(Cl)c2)n1O,82*,3,40,50,0,37,64*,FLuc counter=27
Cc1nnc2ccc(-c3ccc(NS(=O)(=O)c4ccc(F)cc4F)cc3)nn12,18,0,-1,10,7,11,nt,
CCc1cc2c(=O)c(-c3cnn(-c4ccccc4)c3)c(C)oc2cc1OCC(=O)Nc1ccc(F)c(F)c1,62*,-11,-3,3,28,35,74*,FLuc counter=87*
N#Cc1ccccc1S(=O)(=O)N1CCN(C(=O)C2CCCCC2)CC1,-30,nt,-1,nt,6,nt,nt,
COc1ccc(N2CCN(Cc3cc(=O)oc4cc(-c5ccccc5)c(O)cc34)CC2)cc1,89*,-4,34,-4,-6,12,59*,FLuc counter=22
C=C(NC(=O)C(=C)NC(=O)c1csc(C2=NC3c4csc(n4)C4NC(=O)c5csc(n5)C([C@@](C)(O)C(C)O)NC(=O)C5CSC(=N5)/C(=C\C)NC(=O)C(C(C)O)NC(=O)c5csc(n5)[C@]3(CC2)NC(=O)C(C)NC(=O)C(=C)NC(=O)C(C)NC(=O)C(C(C)CC)NC2C=Cc3c(C(C)O)cc(nc3C2O)C(=O)OC4C)n1)C(N)=O (some centres not stated),94*,nt,-9,nt,80*,nt,56*,FLuc counter=58*
Oc1[nH]c2ccccc2c1N=Nc1nc(Nc2ccccc2)nc(N2CCOCC2)n1,80*,48,12,34,37,41,81*,FLuc counter=59*
SMILES,Mdm2 MdmX PPI,T cruzi inh,Beta apoptosis,Calb FLC,CSC inhib,SKKanGAS inh,Mdm2-MdmX conf,others
Nc1ccc(S(=O)(=O)Nc2ccc(C(=O)c3ccccc3)cc2)cc1,23,-12,nt,-78,4,1,nt,
O=C1N=C(N2C=CC(=C3C=CNC=C3)C=C2)/C(=C/N=NC(=O)c2ccccc2O)S1,5,6,1,27,3,3,nt,
Cc1ccccc1-c1nc(CN2CCC(C(=O)NCCCN3CC(C)CC(C)C3)CC2)c(C)o1 (configuration not stated),78*,47,4,14,2,-4,95*,FLuc counter=26
CCCCN(C(=O)CCNC(=O)NC12CC3CC(CC(C3)C1)C2)c1c(N)n(CCC)c(=O)[nH]c1=O,2,-4,3,-4,-5,-6,nt,
CCCCn1c2c(c(=N)c3ccccc31)CCC2,27,21,46,0,3,1,nt,
O=C(NCc1ccco1)C12CC3CC(CC(C3)C1)C2,-31,-4,-7,-9,5,-3,nt,
CC1CCC(NC(=O)C2CC(=O)N(c3ccc(Cl)cc3)C2)CC1 (configuration not stated),14,-42,2,18,11,2,nt,
C#CCOCCOCCOCCNc1nc(N2CCN(C(=O)CCCCCCCCCCNC(=O)[C@@H](CCSC)n3cc(CCO)nn3)CC2)nc(N2CCN(C(=O)CCCCCCCCCCNC(=O)[C@@H]([C@H](C)O)n3cc(C)nn3)CC2)n1,25,nt,-2,nt,-7,nt,nt,
COC(=O)c1cccc(NC(=O)NC(=O)c2ccccc2Cl)c1,27,-2,3,-26,7,-6,nt,
CC(C)(C)c1ccc(C(=O)NC(=S)Nc2nc3c(s2)CCCC3)cc1,61*,46,13,-8,80*,-2,51*,FLuc counter=102*
COc1ccc2cc3c(N)nn(C(=O)c4ccc(Cl)c([N+](=O)[O-])c4)c3nc2c1,83*,-9,-17,11,-5,-2,88*,FLuc counter=57*
Cc1cccc(NC(=O)c2nc[nH]c2C(=O)NCCCNC(=O)c2[nH]cnc2C(=O)Nc2cccc(C)c2)c1,73*,nt,-6,nt,77*,nt,63*,FLuc counter=43*

# Screening data deposited in PubChem BioAssay by several laboratories.
